Consider 5 compounds from ChEMBL document CHEMBL1140859, “Design and synthesis of some thiazolyl and thiadiazolyl derivatives of antipyrine as potential non-acidic anti-inflammatory, analgesic and antimicrobial agents” (Bioorg Med Chem, 2009).

The test system of data set [1] is Rattus norvegicus. The data set can be described thus: Antiinflammatory activity against formalin-induced paw edema in anaesthetized Albino rat sub-acute inflammatory model at 20 mg/kg, po measured on day 1. The data set is classed as functional. In a few lines: (§1)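 Sub-acute paw edema: test compounds 20 mg/kg po daily for 7 days, diclofenac Na 10 mg/kg po; 0.1 mL 2% formalin injected subplantar into left hind paw under light ether anaesthesia on days 1 and 3, 1 h after dosing. Paw volume measured on day 1 and day 8; % anti-inflammatory activity; N = 5 rats.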

For data set [2], the system named is Rattus norvegicus. The data set can be described thus: Antiinflammatory activity against turpentine oil-induced granuloma pouch in anaesthetized Albino rat sub-acute inflammatory model at 20 mg/kg, po 1 hr before turpentine oil challenge for 7 days assessed after 8 days. In kind it is functional. In short, it runs like this: (§2)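 Dorsal subcutaneous pouch made in ether-anaesthetised rats with 2 mL air, then 0.5 mL turpentine oil. Test compounds 20 mg/kg po, diclofenac Na 10 mg/kg po, started 1 h before turpentine and continued 7 days. Exudate aspirated on day 8 under anaesthesia; volume measured; % inhibition = (Vcontrol − Vtreated)/Vcontrol × 100; N = 5.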

The next data set relates to Klebsiella pneumoniae. The data set can be described thus: Antimicrobial activity against Klebsiella pneumoniae clinical isolate after 24 hrs by twofold serial dilution method. In kind it is functional. In short, it runs like this: (§3)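 Broth microdilution in Müller–Hinton broth on compounds with agar-diffusion inhibition zones ≥14 mm (disks with 1 mg/mL in DMSO, 37 °C, 24 h, triplicate).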

For another data set, the system named is Escherichia coli. Kind of data set: Antimicrobial activity against Escherichia coli ATCC 25922 after 24 hrs by twofold serial dilution method. The data set is classed as functional. The conditions noted are these: ATCC 25922, 24 h. In a few lines:
as §3

Data set [3] concerns Rattus norvegicus. The data set can be described thus: Antiinflammatory activity against formalin-induced paw edema in anaesthetized Albino rat acute inflammatory model at 20 mg/kg, po dosed 1 hr before formalin challenge assessed after 2 hrs. The data set is classed as functional. In a few lines:
(§4)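 Rats in groups of five plus control; test compounds 20 mg/kg po, diclofenac Na 10 mg/kg po, given 1 h before 0.1 mL 2% formalin injected subplantar into left hind paw under light ether anaesthesia. Paw volume by water plethysmometer at 0 and 1, 2, 3, 4 h after formalin; % anti-inflammatory activity versus control; mean ± SE, N = 5.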

Data set [4] has as its system Rattus norvegicus. The data set can be described thus: Antiinflammatory activity against formalin-induced paw edema in anaesthetized Albino rat acute inflammatory model at 20 mg/kg, po dosed 1 hr before formalin challenge assessed after 3 hrs. In kind it is functional. In a few lines: as §4
The subject of data set [5] is Rattus norvegicus. Kind of data set: Antiinflammatory activity against formalin-induced paw edema in anaesthetized Albino rat sub-acute inflammatory model at 20 mg/kg, po for 7 days measured on day 8. In kind it is functional. In short, it runs like this:
as §1

In a further data set the test system is Pseudomonas aeruginosa. Kind of data set: Antimicrobial activity against Pseudomonas aeruginosa ATCC 27853 after 24 hrs by twofold serial dilution method. The conditions noted are these: ATCC 27853, 24 h. In kind it is functional. In short, it runs like this: as §3
The next data set relates to Micrococcus luteus. The data set can be described thus: Antimicrobial activity against Micrococcus luteus ATCC 21881 after 24 hrs by twofold serial dilution method. Conditions: ATCC 21881, 24 h. The data set is classed as functional. In a few lines: as §3
Data set [6] relates to Rattus norvegicus. The data set can be described thus: Antiinflammatory activity against formalin-induced paw edema in anaesthetized Albino rat acute inflammatory model at 20 mg/kg, po dosed 1 hr before formalin challenge assessed after 4 hrs. In kind it is functional. In short, it runs like this:
as §4

A further data set deals with Staphylococcus aureus. Kind of data set: Antimicrobial activity against Staphylococcus aureus ATCC 6538 after 24 hrs by twofold serial dilution method. In kind it is functional. Conditions: ATCC 6538, 24 h. In short, it runs like this:
as §3

Data set [7] has as its system Rattus norvegicus. The data set can be described thus: Analgesic activity in Albino rat assessed as tail withdrawal response at 20 mg/kg, po after 3 hrs. The data set is classed as functional. In a few lines:
(§5)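 Male albino rats, 120–150 g, groups of five plus untreated control; test compounds 20 mg/kg po, diclofenac Na 10 mg/kg po. Tail immersed in 55 °C water; withdrawal reaction time read 1, 2 and 3 h after dosing; percentage increase in reaction time over basal computed; mean ± SE of five animals.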

The test system of data set [8] is Rattus norvegicus. Kind of data set: Analgesic activity in Albino rat assessed as tail withdrawal response at 20 mg/kg, po after 1 hr. In kind it is functional. In a few lines:
as §5

The nature of data set [9]: Acute toxicity in Albino rat after 24 hrs. The data set is classed as organism-based. Conditions: in vivo, read-out: ALD50. In a few lines: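 Male rats, 180–200 g, groups of five, fasted 24 h before dosing; compounds given orally in graded doses of 0.1–3.0 g/kg; mortality recorded at each dose level after 24 h to estimate approximate acute lethal dose (ALD50).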
Data set [10] relates to Rattus norvegicus. Kind of data set: Analgesic activity in Albino rat assessed as tail withdrawal response at 20 mg/kg, po after 2 hrs. The data set is classed as functional. In a few lines:
as §5

Data set [11] has as its system Rattus norvegicus. Kind of data set: Toxicity in Albino rat assessed as induction of gastric ulceration at 300 mg/kg, po twice a day after 2 hrs. In kind it is organism-based, Stomach. On the set-up: dose 300 mg/kg, route oral. Conditions: in vivo. In a few lines: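 Male albino rats (180–200 g), five per group, fasted 12 h with water ad libitum. Oral dosing at 300 mg/kg; the results text gives two doses at a 2 h interval, while the methods give two equal doses at 0 and 12 h over three days. Controls received 1% gum acacia orally. Rats were killed with ether 6 h after the last dose, and stomachs were inspected grossly for ulceration and hyperemia.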

Data set [12] relates to Rattus norvegicus. The data set can be described thus: Antiinflammatory activity against formalin-induced paw edema in anaesthetized Albino rat acute inflammatory model at 20 mg/kg, po dosed 1 hr before formalin challenge assessed after 1 hr. In kind it is functional. In a few lines: as §4
Another data set relates to Bacillus subtilis. The data set can be described thus: Antimicrobial activity against Bacillus subtilis NRRL B-14819 after 24 hrs by twofold serial dilution method. The data set is classed as functional. In short, it runs like this: as §3
For data set [13], the system named is Rattus norvegicus. Kind of data set: Analgesic activity in Albino rat assessed as tail withdrawal response at 10 mg/kg, po after 2 hrs. In kind it is functional. In short, it runs like this: as §5
In data set [14] the test system is Rattus norvegicus. Kind of data set: Antiinflammatory activity against formalin-induced paw edema in anaesthetized Albino rat sub-acute inflammatory model at 10 mg/kg, po measured on day 1. The data set is classed as functional. In short, it runs like this:
as §1

The test system of data set [15] is Rattus norvegicus. The data set can be described thus: Antiinflammatory activity against formalin-induced paw edema in anaesthetized Albino rat acute inflammatory model at 10 mg/kg, po dosed 1 hr before formalin challenge assessed after 3 hrs. The data set is classed as functional. In a few lines:
as §4

The test system of data set [16] is Rattus norvegicus. Kind of data set: Analgesic activity in Albino rat assessed as tail withdrawal response at 10 mg/kg, po after 3 hrs. The data set is classed as functional. In a few lines: as §5
Data set [17] has as its system Rattus norvegicus. The data set can be described thus: Antiinflammatory activity against formalin-induced paw edema in anaesthetized Albino rat sub-acute inflammatory model at 10 mg/kg, po for 7 days measured on day 8. In kind it is functional. In short, it runs like this:
as §1

In data set [18] the test system is Rattus norvegicus. Kind of data set: Analgesic activity in Albino rat assessed as tail withdrawal response at 10 mg/kg, po after 1 hr. In kind it is functional. In a few lines: as §5
Data set [19] has as its system Rattus norvegicus. The data set can be described thus: Antiinflammatory activity against formalin-induced paw edema in anaesthetized Albino rat acute inflammatory model at 10 mg/kg, po dosed 1 hr before formalin challenge assessed after 4 hrs. In kind it is functional. In a few lines: as §4
Data set [20] has as its system Rattus norvegicus. Kind of data set: Antiinflammatory activity against turpentine oil-induced granuloma pouch in anaesthetized Albino rat sub-acute inflammatory model at 10 mg/kg, po 1 hr before turpentine oil challenge for 7 days assessed after 8 days. In kind it is functional. In a few lines:
as §2

The subject of data set [21] is Rattus norvegicus. Kind of data set: Antiinflammatory activity against formalin-induced paw edema in anaesthetized Albino rat acute inflammatory model at 10 mg/kg, po dosed 1 hr before formalin challenge assessed after 1 hr. In kind it is functional. In a few lines:
as §4

For data set [22], the system named is Rattus norvegicus. Kind of data set: Antiinflammatory activity against formalin-induced paw edema in anaesthetized Albino rat acute inflammatory model at 10 mg/kg, po dosed 1 hr before formalin challenge assessed after 2 hrs. In kind it is functional. In a few lines: as §4

≈ marks a conversion by molar mass, not a printed value.

The MIC is the lowest concentration found to suppress growth. A lower MIC goes with inhibition by little substance. As for `CCOC(=O)/C(C#N)=C1/SC(C(=O)Nc2c(C)n(C)n(-c3ccccc3)c2=O)=C(N)N1c1ccccc1`, the Activity in the data set on Rattus norvegicus [1] was determined as 29%; in the data set with Rattus norvegicus [2], 53%; in the data set on Rattus norvegicus [3], 26%; in the data set on Rattus norvegicus [4], 38%; with Rattus norvegicus [5] it was 31%; in the data set with Rattus norvegicus [6], 29%. Further, the Activity with Rattus norvegicus [7] was 67%; in the data set on Rattus norvegicus [8], 32%; with Rattus norvegicus [10] it was 50%; in the data set with Rattus norvegicus [11] it was “Non-toxic”; with Rattus norvegicus [12], 30%. For the same compound, the MIC in the data set on Klebsiella pneumoniae was found to be 50 µg/mL (≈ 96.8 µM); against Escherichia coli, 50 µg/mL (≈ 96.8 µM); against Pseudomonas aeruginosa, 50 µg/mL (≈ 96.8 µM); with Micrococcus luteus it was 25 µg/mL (≈ 48.4 µM); in the data set on Staphylococcus aureus it was 12.5 µg/mL (≈ 24.2 µM); in the data set with Bacillus subtilis it was 12.5 µg/mL (≈ 24.2 µM). Besides, the LD50 at 24 h in data set [9] is > 3000 mg/kg.
As to `Cc1c(NC(=O)c2sc(=S)n(-c3ccccc3)c2NC(=S)Nc2ccccc2)c(=O)n(-c2ccccc2)n1C`, the Activity is given as 40% with Rattus norvegicus [1]; 65% in the data set on Rattus norvegicus [2]; 37% with Rattus norvegicus [3]; 41% in the data set on Rattus norvegicus [4]; 39% in the data set with Rattus norvegicus [5]; 40% in the data set with Rattus norvegicus [6]. Besides, the Activity is reported as 82% in the data set on Rattus norvegicus [7]; 48% with Rattus norvegicus [8]; 70% in the data set on Rattus norvegicus [10]; “Non-toxic” in the data set on Rattus norvegicus [11]; 30% with Rattus norvegicus [12]. The MIC in the data set with Klebsiella pneumoniae is 50 µg/mL (≈ 87.3 µM); against Escherichia coli, 50 µg/mL (≈ 87.3 µM); in the data set with Pseudomonas aeruginosa it was 50 µg/mL (≈ 87.3 µM); against Micrococcus luteus, 50 µg/mL (≈ 87.3 µM); against Staphylococcus aureus, 50 µg/mL (≈ 87.3 µM); against Bacillus subtilis it was 12.5 µg/mL (≈ 21.8 µM). The LD50 at 24 h in [9] was > 3000 mg/kg.
Regarding `Cc1c(NC(=O)/C(C#N)=C2\SCC(=O)N2c2ccccc2)c(=O)n(-c2ccccc2)n1C`, the Activity is 29% in the data set with Rattus norvegicus [1]; 53% with Rattus norvegicus [2]; 31% in the data set with Rattus norvegicus [3]; 23% in the data set on Rattus norvegicus [4]; 17% in the data set on Rattus norvegicus [5]; 19% with Rattus norvegicus [6]. Besides, the Activity in the data set with Rattus norvegicus [7] is listed as 34%; in the data set on Rattus norvegicus [8], 22%; in the data set with Rattus norvegicus [10], 20%; with Rattus norvegicus [11], “Non-toxic”; in the data set on Rattus norvegicus [12] it was 13%. Also, the minimum inhibitory concentration (MIC) turned out to be 50 µg/mL (≈ 112 µM) against Klebsiella pneumoniae; 50 µg/mL (≈ 112 µM) in the data set on Escherichia coli; 50 µg/mL (≈ 112 µM) against Pseudomonas aeruginosa; 100 µg/mL (≈ 224 µM) in the data set on Micrococcus luteus; 50 µg/mL (≈ 112 µM) against Staphylococcus aureus; 100 µg/mL (≈ 224 µM) in the data set with Bacillus subtilis. Further, in data set [9], the LD50 at 24 h is > 3000 mg/kg.
With `CC1(C)S[C@@H]2[C@H](NC(=O)[C@H](N)c3ccccc3)C(=O)N2[C@H]1C(=O)O.O.O.O` [AMPICILLIN TRIHYDRATE], the MIC in the data set on Klebsiella pneumoniae worked out at 12.5 µg/mL; against Escherichia coli, 6.25 µg/mL; against Pseudomonas aeruginosa it was 12.5 µg/mL; against Micrococcus luteus it was 12.5 µg/mL; against Staphylococcus aureus, 6.25 µg/mL; in the data set on Bacillus subtilis it was 12.5 µg/mL.
As to `O=C([O-])Cc1ccccc1Nc1c(Cl)cccc1Cl.[Na+]` [DICLOFENAC SODIUM], the Activity was determined as 55% in the data set on Rattus norvegicus [13]; 40% in the data set on Rattus norvegicus [14]; 44% with Rattus norvegicus [15]; 79% with Rattus norvegicus [16]; 46% in the data set on Rattus norvegicus [17]; 26% in the data set on Rattus norvegicus [18]. For the same compound, the Activity result is “Toxic” in the data set with Rattus norvegicus [11]; 45% in the data set with Rattus norvegicus [19]; 73% in the data set on Rattus norvegicus [20]; 17% in the data set on Rattus norvegicus [21]; 40% with Rattus norvegicus [22].
